Laboratory results reported in ChEMBL document CHEMBL4609987, “Structure-activity relationship study of the pyridine moiety of isothiazolo[4,3-b]pyridines as antiviral agents targeting cyclin G-associated kinase” (Bioorg Med Chem, 2020).

What was measured:
[1] = biological target: T1, Cyclin-G-associated kinase (Homo sapiens, UniProt O14976); assay: Inhibition of tracer 222 binding to recombinant human GST-tagged GAK (1 to 329 residues) expressed in insect cells incubated for 1 hr by Lanthascreen assay
T1 sequence (O14976 whole entry): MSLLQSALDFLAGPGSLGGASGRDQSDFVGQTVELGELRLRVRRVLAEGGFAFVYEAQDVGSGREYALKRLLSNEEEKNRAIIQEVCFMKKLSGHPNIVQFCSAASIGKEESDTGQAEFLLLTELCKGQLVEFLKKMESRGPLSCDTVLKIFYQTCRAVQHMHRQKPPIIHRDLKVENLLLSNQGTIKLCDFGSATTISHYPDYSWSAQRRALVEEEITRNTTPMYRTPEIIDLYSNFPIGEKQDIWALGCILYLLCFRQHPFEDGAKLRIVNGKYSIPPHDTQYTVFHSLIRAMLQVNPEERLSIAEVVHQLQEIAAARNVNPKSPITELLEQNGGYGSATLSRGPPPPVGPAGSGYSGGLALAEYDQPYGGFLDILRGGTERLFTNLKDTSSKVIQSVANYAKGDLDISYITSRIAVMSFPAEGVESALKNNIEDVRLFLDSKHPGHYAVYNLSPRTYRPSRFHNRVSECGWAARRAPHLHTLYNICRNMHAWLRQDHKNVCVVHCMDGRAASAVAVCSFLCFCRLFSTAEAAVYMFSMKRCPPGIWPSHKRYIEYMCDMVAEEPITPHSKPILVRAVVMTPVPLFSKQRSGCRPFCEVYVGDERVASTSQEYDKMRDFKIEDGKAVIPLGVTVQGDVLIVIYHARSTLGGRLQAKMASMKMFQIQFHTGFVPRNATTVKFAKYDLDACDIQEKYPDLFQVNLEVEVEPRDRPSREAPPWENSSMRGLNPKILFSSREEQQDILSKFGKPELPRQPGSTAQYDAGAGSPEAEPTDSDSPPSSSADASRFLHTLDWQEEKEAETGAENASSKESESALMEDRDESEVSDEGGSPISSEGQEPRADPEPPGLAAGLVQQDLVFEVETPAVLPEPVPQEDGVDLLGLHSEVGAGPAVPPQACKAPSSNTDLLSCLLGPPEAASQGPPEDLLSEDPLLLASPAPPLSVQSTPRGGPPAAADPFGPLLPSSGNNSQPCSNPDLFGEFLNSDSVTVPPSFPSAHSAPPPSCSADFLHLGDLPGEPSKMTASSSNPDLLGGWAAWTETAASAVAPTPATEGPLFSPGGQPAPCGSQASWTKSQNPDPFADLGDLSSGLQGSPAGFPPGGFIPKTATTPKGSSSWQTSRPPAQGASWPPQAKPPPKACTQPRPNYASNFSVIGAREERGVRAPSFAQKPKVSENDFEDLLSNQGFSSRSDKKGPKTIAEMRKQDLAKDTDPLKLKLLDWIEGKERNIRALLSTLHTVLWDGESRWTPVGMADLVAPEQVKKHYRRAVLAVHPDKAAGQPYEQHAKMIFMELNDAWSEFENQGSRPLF

[2] = system: dengue virus type 2; assay: Antiviral activity against Dengue virus 2 infected in human HuH7 cells incubated for 48 hrs by luciferase reporter gene assay; settings: Huh-7, 48 h
[3] = Cytotoxicity against human HuH7 cells assessed as reduction in cell viability incubated for 48 hrs by alamar blue reagent based cell viability assay; design: species or system Huh-7
Method in brief: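 Run in parallel on the same DENV2-infected Huh7 cultures (MOI 0.05, 4 h infection). Viability measured with AlamarBlue per the manufacturer's protocol, with fluorescence detected at 560 nm. CC50 calculated as the half-maximal cytotoxic concentration.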

Row | SMILES | IC50 [1] [µM] | EC50 [2] [µM] | CC50 at 48 h [3] [µM]
1 | C[C@@H]1CN(c2snc3cc(/C=C/c4ccccc4)cnc23)C[C@H](C)O1 | > 3.33 | – | –
2 | C[C@@H]1CN(c2snc3cc(C#Cc4ccccc4)cnc23)C[C@H](C)O1 | > 10 | – | –
3 | COc1ccc(-c2ccc3nsc(N4C[C@@H](C)O[C@@H](C)C4)c3n2)cc1OC | – | 1.05 | > 10
4 | COc1cc(-c2cnc3c(N4C[C@@H](C)O[C@@H](C)C4)snc3c2)cc(OC)c1OC | – | 2.79 | > 10
5 | COc1cc(-c2cnc3c(N4C[C@@H](C)O[C@@H](C)C4)snc3c2)ccc1C(=O)N1CCCC1 | – | 8.85 | > 10
6 | COc1ccc(-c2cnc3c(N4C[C@@H](C)O[C@@H](C)C4)snc3c2)cn1 | > 3.33 | – | –
7 | COc1cc(-c2cnc3c(N4C[C@@H](C)O[C@@H](C)C4)snc3c2)ccc1C(N)=O | – | 10.1 | > 10
8 | COc1cc(-c2cnc3c(N4C[C@@H](C)O[C@@H](C)C4)snc3c2)ccc1C(=O)O | – | > 10 | > 10
9 | COc1cc(-c2cnc3c(N4C[C@@H](C)O[C@@H](C)C4)snc3c2)ccc1N | 0.0394 | 0.82 | > 25
10 | COc1cc(-c2cnc3c(N4C[C@@H](C)O[C@@H](C)C4)snc3c2)ccc1C(=O)Nc1ccccc1 | > 0.37 | – | –
11 | C#Cc1cccc(Nc2ncnc3cc(OCCOC)c(OCCOC)cc23)c1 [ERLOTINIB] | – | 1.22 | > 10
12 | C[C@@H]1CN(c2snc3ccc(-c4ccc(C(F)(F)F)cc4)nc23)C[C@H](C)O1 | > 0.37 | – | –
13 | COc1cccc(-c2ccc3nsc(N4C[C@@H](C)O[C@@H](C)C4)c3n2)c1 | – | > 10 | > 10
14 | COc1cc(-c2cnc3c(N4C[C@@H](C)O[C@@H](C)C4)snc3c2)ccc1C(=O)NCc1ccccc1 | – | 5.83 | > 10
